These results are taken from ChEMBL document CHEMBL1149111, “Design and synthesis of a fluoroindolocarbazole series as selective topoisomerase I active agents. Discovery of water-soluble 3,9-difluoro-12,13-dihydro-13-[6-amino-beta-D-glucopyranosyl]-5H,13H-benzo[b]- thienyl[2,3-a]pyrrolo[3,4-c]carbazole- 5,7(6H)-dione (BMS-251873) with curative antitumor …” (J Med Chem, 2004).

Data set [1] is described as follows: Ratio for cytotoxicity against camptothecin resistant P388/CPT45 cells to that of parental P388 cells. It counts as functional, Mus musculus. The method, boiled down: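 Cytotoxicity after 3-day continuous exposure by tetrazolium dye conversion, read at 450 nm, in camptothecin-resistant P388/CPT45 cells and parental P388 cells; value is IC50 in P388/CPT45 divided by IC50 in P388.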

For data set [2], the target named is T1, DNA topoisomerase 1 (Homo sapiens) (UniProt P11387).
T1 sequence (whole entry): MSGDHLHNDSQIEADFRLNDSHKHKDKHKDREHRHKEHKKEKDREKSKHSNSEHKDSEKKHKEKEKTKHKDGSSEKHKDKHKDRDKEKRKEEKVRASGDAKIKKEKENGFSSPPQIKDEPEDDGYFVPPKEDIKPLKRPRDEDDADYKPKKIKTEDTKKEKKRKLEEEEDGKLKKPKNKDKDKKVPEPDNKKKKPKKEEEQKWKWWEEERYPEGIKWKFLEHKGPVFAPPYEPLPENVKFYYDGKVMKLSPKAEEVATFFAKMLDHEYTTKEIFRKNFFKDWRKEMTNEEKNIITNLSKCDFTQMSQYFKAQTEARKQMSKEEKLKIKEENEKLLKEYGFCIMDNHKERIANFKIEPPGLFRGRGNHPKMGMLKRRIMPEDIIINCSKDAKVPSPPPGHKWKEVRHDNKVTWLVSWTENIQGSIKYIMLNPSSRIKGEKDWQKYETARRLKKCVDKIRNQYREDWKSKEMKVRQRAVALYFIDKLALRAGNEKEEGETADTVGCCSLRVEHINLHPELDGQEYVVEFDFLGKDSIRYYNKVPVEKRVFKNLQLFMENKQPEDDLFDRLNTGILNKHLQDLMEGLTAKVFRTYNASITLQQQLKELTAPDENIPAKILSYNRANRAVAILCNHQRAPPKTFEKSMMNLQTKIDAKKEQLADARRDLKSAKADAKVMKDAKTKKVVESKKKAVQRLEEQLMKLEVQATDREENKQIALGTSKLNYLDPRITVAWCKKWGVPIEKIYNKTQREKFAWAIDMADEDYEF
Nature of the data set: Ratio of effective concentration for inducing single strand breaks in the DNA substrate by topoisomerase I compared to camptothecin. The method, boiled down:
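Topoisomerase I-mediated single-strand breaks in DNA substrate assayed by a modified Hsiang protocol; median effective concentration (EC50) for break induction divided by camptothecin EC50 measured in the same experiment.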

Data set [3] relates to P388. Nature of the data set: In vitro cytotoxic concentration against P388 murine leukemia cells was determined. It counts as functional, cell-based. The note with it: Mus musculus. The method, boiled down:
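P388 murine leukemia cells exposed continuously to compound for 3 days; proliferation measured by soluble tetrazolium/formazan conversion (absorbance 450 nm). IC50 = concentration reducing absorbance to 50% of untreated control cells; reported as mean.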

The nature of data set [4]: Volume of distribution of compound in plasma was determined at 5 mg/Kg. Format: ADME, organism-based. The note with it: mouse, read-out: Vds.
Data set [5] has as its system Mus musculus. Nature of the data set: Area under curve was determined for the compound at 5 mg/Kg. The settings on record: in vivo. It counts as ADME, organism-based.
For data set [6], the system named is Mus musculus. Put plainly: Inhibitory concentration of compound was determined after intravenous administration in mice after 8 hours of exposure at 5 mg/Kg. Format: ADME, organism-based.
The nature of data set [7]: Half life of compound was determined in plasma of mice at 5 mg/Kg. Format: ADME, organism-based. The note with it: mouse.
Data set [8] can be described thus: Plasma clearance at 5 mg/Kg. It counts as ADME, organism-based. The note with it: mouse.
For data set [9], the system named is Mus musculus. Put plainly: Area under curve was determined for the compound at 24 mg/Kg. The note with it: in vivo. It counts as ADME, organism-based.
A short description of data set [10]: Half life of compound was determined in plasma of mice at 24 mg/Kg. It counts as ADME, organism-based. The note with it: mouse.
Data set [11] can be described thus: Volume of distribution of compound in plasma was determined at 24 mg/Kg. It counts as ADME, organism-based. The note with it: mouse, read-out: Vds.
Data set [12] has as its system Mus musculus. Put plainly: Inhibitory concentration of compound was determined after intravenous administration in mice after 8 hours of exposure at 24 mg/Kg. Format: ADME, organism-based.
Data set [13] is described as follows: Plasma clearance at 24 mg/Kg. The note with it: mouse. Format: ADME, organism-based.

Where only a bound is given, the exact number is not on record here.

As a reminder, the IC50 is the point on the concentration scale where inhibition reaches its midpoint. The low end stands for greater potency, the high end for weaker potency. For orientation: half-life means the time needed for the level to fall by half in the phase considered. Higher therefore signals slow decline. Usually clearance stands for the rate of elimination divided by the concentration. A higher clearance goes with efficient removal.

In the case of `O=C1NC(=O)c2c1c1c3ccc(F)cc3[nH]c1c1c2c2ccc(F)cc2n1C1OC(CO)C(O)C(O)C1O` (stereo not given), the Ratio in data set [1] was 8.7; in [2], 2. In [3], this compound came in with an IC50 of 260 nM.

Take `O=C1NC(=O)c2c1c1c3cc(F)c(F)cc3[nH]c1c1c2c2cc(F)c(F)cc2n1C1OC(CO)C(O)C(O)C1O` (stereo not given): the Ratio turned out to be 67.1 in [1] and 0.69 in data set [2]. Moreover, in [3], the IC50 came out at 7 nM.

As for `O=C1NC(=O)c2c1c1c3cc(F)ccc3sc1c1c2c2cc(F)ccc2n1C1OC(CO)C(O)C(O)C1O` (stereo not given), the Vd in [4] worked out at 1.27 L/kg. The same compound displayed an AUC in data set [5] of 0.068 uM hr ml-1. The IC50 in [6] was found to be 150 nM; in data set [3], 10 nM. The Ratio in data set [1] came to 232.5; in [2] it was 0.09. In data set [7], this compound showed a half-life of 7.6 h. Besides, the clearance in [8] came out at 9.33 mL/min/kg.

For `O=C1NC(=O)c2c1c1c3ccccc3sc1c1c2c2cc(F)ccc2n1C1OC(CO)C(O)C(O)C1O` (stereo not given), the results for the Ratio in data set [1] and in data set [2] were above 51.3 and 2.2, respectively. Besides, it took 155 nM to reach half-maximal inhibition in data set [3] (IC50).

`O=C1c2c(c3c4cc(F)ccc4n(C4OC(CO)C(O)C(O)C4O)c3c3[nH]c4ccc(F)cc4c23)C(=O)N1O` (stereo not given): the Ratio in [1] was determined as 19.6; in data set [2] it was 0.08. In addition, 35 nM corresponded to half-maximal inhibition in [3] (IC50).

On to `O=C1NC(=O)c2c1c1c3ccccc3[nH]c1c1c2c2ccc(F)cc2n1C1OC(CO)C(O)C(O)C1O` (stereo not given), for which the Ratio in [1] is 4.6; in data set [2] it was 3.1. Besides, in data set [3], the IC50 worked out at 392 nM.

As to `CN1C(=O)c2c(c3c4cc(F)ccc4n(C4OC(CO)C(O)C(O)C4O)c3c3sc4ccc(F)cc4c23)C1=O` (stereo not given), the Ratio was found to be 14.1 in data set [1] and 0.48 in data set [2]. The same compound yielded an IC50 in data set [3] of 236 nM.

On to `O=C1NC(=O)c2c1c1c3cc(F)ccc3oc1c1c2c2cc(F)ccc2n1C1OC(CO)C(O)C(O)C1O` (stereo not given), for which the Ratio was 63.7 in data set [1] and 0.27 in data set [2]. Moreover, half-maximal inhibition in data set [3] (IC50) required 114 nM.

Consider `O=C1NC(=O)c2c1c1c3ccc(F)cc3[nH]c1c1c2c2ccccc2n1C1OC(CO)C(O)C(O)C1O` (stereo not given), for which the results for the Ratio in [1] and in [2] were 11.4 and above 200, respectively. This compound also yielded a concentration for half-maximal inhibition (IC50) in data set [3] of 98 nM.

`O=C1NC(=O)c2c1c1c3cc(F)ccc3[nH]c1c1c2c2ccccc2n1C1OC(CO)C(O)C(O)C1O` (stereo not given): the values for the Ratio in [1] and in [2] were 31.7 and 1.7, respectively. For the same compound, the midpoint of inhibition in data set [3], the IC50, lay at 101 nM.

In the case of `NN1C(=O)c2c(c3c4cc(F)ccc4n(C4OC(CO)C(O)C(O)C4O)c3c3[nH]c4ccc(F)cc4c23)C1=O` (stereo not given), the values for the Ratio in [1] and in data set [2] were 196.9 and 0.22, respectively. In data set [3], this compound returned an IC50 of 20 nM.

`O=C1NC(=O)c2c1c1c3ccccc3oc1c1c2c2cc(F)ccc2n1C1OC(CO)C(O)C(O)C1O` (stereo not given): the Ratio in data set [1] worked out at 13.6; in data set [2], 1.5. Further, in [3], half-maximal inhibition (IC50) was put at 529 nM.

Consider `O=C1NC(=O)c2c1c1c3ccccc3[nH]c1c1c2c2cc(F)ccc2n1C1OC(CO)C(O)C(O)C1O` (stereo not given), for which the figures for the Ratio in data set [1] and in data set [2] were above 9.5 and 6.6, respectively. This compound also came in with an IC50 in [3] of 1040 nM.

For the compound `O=C1NC(=O)c2c1c1c3cccc(Cl)c3[nH]c1c1c2c2cccc(Cl)c2n1C1OC(CO)C(O)C(O)C1O` (stereo not given), the Ratio in data set [1] was 1.26; in data set [2], above 500. This compound also returned an IC50 in data set [3] of 540 nM.

With `CN1C(=O)c2c(c3c4cc(F)ccc4n(C4OC(CO)C(O)C(O)C4O)c3c3[nH]c4ccc(F)cc4c23)C1=O` (stereo not given), the Ratio was above 10.8 in data set [1] and 1 in [2]. The IC50 in data set [3] is 862 nM.

The compound `O=C1NC(=O)c2c1c1c3cc(F)ccc3[nH]c1c1c2c2cc(F)ccc2n1C1OC(CO)C(O)C(O)C1O` (stereo not given) returned an AUC in [9] of 0.17 uM hr ml-1. The figures for the Ratio in [1] and in data set [2] were 182.7 and 0.22, respectively. In data set [10], the half-life was 1.6 h. Further, in data set [11], the Vd was found to be 0.1 L/kg. Moreover, the 50% inhibitory concentration (IC50) in [12] came out at 860 nM. The compound further displayed a clearance in [13] of 3.6 mL/min/kg.

As to `Cn1c2cc(F)c(F)cc2c2c3c(c4c5cc(F)c(F)cc5n(C5OC(CO)C(O)C(O)C5O)c4c21)C(=O)NC3=O` (stereo not given), the Ratio in [1] is above 1; in [2], above 600. Besides, the IC50 in data set [3] is above 8720 nM.
